Data set [1] addresses T1, Toll-like receptor 8 (Homo sapiens) (UniProt Q9NR97).
T1 sequence (whole entry): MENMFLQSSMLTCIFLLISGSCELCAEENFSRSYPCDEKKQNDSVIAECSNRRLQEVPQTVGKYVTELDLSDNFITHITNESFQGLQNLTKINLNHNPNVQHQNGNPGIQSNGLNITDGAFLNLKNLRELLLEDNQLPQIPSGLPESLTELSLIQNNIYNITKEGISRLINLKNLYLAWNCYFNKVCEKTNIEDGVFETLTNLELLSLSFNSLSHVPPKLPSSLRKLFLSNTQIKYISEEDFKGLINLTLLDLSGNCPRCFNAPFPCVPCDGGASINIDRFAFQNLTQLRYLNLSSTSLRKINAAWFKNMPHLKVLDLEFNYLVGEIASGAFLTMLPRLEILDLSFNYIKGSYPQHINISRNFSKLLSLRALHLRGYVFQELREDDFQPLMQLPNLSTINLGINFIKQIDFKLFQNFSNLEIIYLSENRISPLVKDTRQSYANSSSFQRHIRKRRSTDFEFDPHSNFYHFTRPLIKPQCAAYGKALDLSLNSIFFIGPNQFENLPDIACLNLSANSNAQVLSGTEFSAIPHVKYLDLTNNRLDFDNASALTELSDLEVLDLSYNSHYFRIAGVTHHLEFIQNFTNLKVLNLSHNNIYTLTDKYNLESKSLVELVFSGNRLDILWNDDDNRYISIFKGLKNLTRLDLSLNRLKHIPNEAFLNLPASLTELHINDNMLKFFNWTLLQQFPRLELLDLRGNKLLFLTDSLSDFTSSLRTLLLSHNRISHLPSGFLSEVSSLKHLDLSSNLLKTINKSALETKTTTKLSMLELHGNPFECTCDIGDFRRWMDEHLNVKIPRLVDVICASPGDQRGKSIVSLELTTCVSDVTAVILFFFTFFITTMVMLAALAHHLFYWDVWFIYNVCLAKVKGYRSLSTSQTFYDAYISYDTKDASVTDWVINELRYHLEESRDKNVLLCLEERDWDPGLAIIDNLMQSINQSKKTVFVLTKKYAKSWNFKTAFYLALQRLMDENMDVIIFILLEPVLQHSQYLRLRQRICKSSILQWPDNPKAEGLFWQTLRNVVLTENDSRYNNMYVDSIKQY
Kind of data set: Agonist activity at human TLR8 expressed in HEK293 cells assessed as induction of receptor activation incubated for 6 hrs by NF-kappaB-luciferase reporter gene assay. It counts as cell-based. (Reporter assays use an easily measured gene product as a stand-in for the process of interest.)

Data set [2] can be described thus: Protein binding in rat plasma fraction at 5 uM after 4.5 hrs LC-MS/MS-based rapid equilibrium dialysis method. It counts as ADME, cell-free. The note with it: read-out: PPB (converted). On the technique in general: Equilibrium dialysis compares concentrations on both sides of a semipermeable membrane.
The nature of data set [3]: AUC (0 to last) in C57BL/6J mouse liver at 3 mg/kg, po by LC-MS analysis. Format: ADME, organism-based. The note with it: in vivo. In a few lines:
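Healthy C57BL/6 mice were dosed once by mouth at 0.3, 1, 3, 10 or 30 mg/kg in 20% HP-β-CD, in groups of 15 per dose. Three mice per group were sacrificed at 0.5, 1, 2, 4 or 7 h, and plasma and liver compound levels were measured by LC–MS. Values were rounded to whole numbers.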

For data set [4], the system named is Liver. As to the kind of experiment: Effect on cytokine profile in C57BL/6J mouse liver assessed as IL-12p70 levels at 3 mg/kg, po by multiplex assay (reference value: 5 pg/g). It counts as functional, organism-based. An outline of the steps: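 Single oral gavage in 20% HP-β-CD to healthy C57BL/6 mice, groups of 15 at 0.3, 1, 3, 10 or 30 mg/kg. Three mice per group sacrificed at 0.5, 1, 2, 4 or 7 h. Plasma and liver cytokines by multiplex, maximum level reported, rounded to nearest multiple of 5.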

The test system of data set [5] is Liver. As to the kind of experiment: Proinflammatory activity in C57BL/6J mouse liver assessed as CXCL-1 levels at 1 mg/kg, po by multiplex assay (reference value: 25 pg/g). Format: functional.
Data set [6] has as its system Liver. As to the kind of experiment: Proinflammatory activity in C57BL/6J mouse liver assessed as IL-6 levels at 30 mg/kg, po by multiplex assay (reference value: 10 pg/g). Format: functional.
The test system of another data set is Plasma. Kind of data set: Proinflammatory activity in C57BL/6J mouse plasma assessed as TNFalpha levels at 30 mg/kg, po by multiplex assay (reference value: 70 pg/ml). It counts as functional.
Data set [7] deals with Liver. Kind of data set: Proinflammatory activity in C57BL/6J mouse liver assessed as TNFalpha levels at 10 mg/kg, po by multiplex assay (reference value: 15 pg/g). Format: functional.
Data set [8] has as its system Cynomolgus monkey. As to the kind of experiment: Effect on cytokine profile in cynomolgus monkey plasma assessed as IL-15 levels at 1 mg/kg, po after 24 hrs by Luminex assay (reference value: 20 pg/ml). It counts as functional, Macaca fascicularis. An outline of the steps: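 Healthy cynomolgus monkeys given single oral doses of 1, 3, 9 and 30 mg/kg, with a 2-week wash-out planned between doses. Systemic cytokine levels in plasma were sampled at 0.5, 1, 2, 4, 9 and 24 h postdose.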

Data set [9] relates to Cynomolgus monkey. As to the kind of experiment: Proinflammatory activity in cynomolgus monkey plasma assessed as IL-6 levels at 3 mg/kg, po after 24 hrs by Luminex assay (reference value: 80 pg/ml). It counts as functional, Macaca fascicularis.
The subject of data set [10] is Cynomolgus monkey. Kind of data set: Proinflammatory activity in cynomolgus monkey plasma assessed as IL-8 levels at 9 mg/kg, po after 24 hrs by Luminex assay (reference value: 430 pg/ml). Format: functional, Macaca fascicularis.
Data set [11] has as its system Cynomolgus monkey. As to the kind of experiment: Induction of ISG response in cynomolgus monkey plasma assessed as upregulation of Mx1 mRNA expression at 9 mg/kg, po after 24 hrs by Fluidigm RT-qPCR analysis (reference value: 1). It counts as functional, Macaca fascicularis. An outline of the steps:
(§1)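 Cynomolgus monkeys, single oral doses of 1, 3, 9 and 30 mg/kg with a planned 2-week wash-out between doses. Systemic ISG (ISG15, Mx1, OAS1) mRNA was measured by Fluidigm RT-qPCR at 1, 2, 4, 8 and 24 h postdose.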
In general terms: In qPCR the cycle at which signal appears reflects the starting amount.

Data set [12] has as its system Cynomolgus monkey. Kind of data set: Induction of ISG response in cynomolgus monkey plasma assessed as upregulation of Oas1b mRNA expression at 1 mg/kg, po after 24 hrs by Fluidigm RT-qPCR analysis (reference value: 1). It counts as functional, Macaca fascicularis. An outline of the steps:
as §1

Data set [13] relates to Cynomolgus monkey. As to the kind of experiment: Toxicity in cynomolgus monkey assessed as induction of emesis at 30 mg/kg, po after 1 hr postdosing. It counts as organism-based, Macaca fascicularis. The note with it: in vivo.
Data set [14] concerns Cynomolgus monkey. Kind of data set: Activation of Kupffer cells in cynomolgus monkey liver at 30 mg/kg, po after 72 hrs by CD68 staining-based immunohistochemical analysis. Format: functional, organism-based. Particulars: Macaca fascicularis. In a few lines:
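Three 2.5-year-old male naive cynomolgus monkeys were dosed orally at 30 mg/kg and euthanized 72 h later. FFPE liver sections were stained for CD68 by IHC, alongside sections from unrelated control animals. Positive cells were counted over a 30 mm² area and expressed per mm². Statistics used a one-tailed t test with Welch correction.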

The target in data set [15] is TLR7 and TLR8 (Homo sapiens) (UniProt Q9NYK1+Q9NR97). As to the kind of experiment: Agonist activity at TLR7/8 in human PBMCs co-cultured with primary human hepatocytes infected with HBV genotype C for 12 days assessed as increase in IFNalpha2 levels up to 5 uM measured after 42 days.
The subject of data set [16] is Toll-like receptor 7/8 (Homo sapiens). As to the kind of experiment: Agonist activity at TLR7/8 in human PBMCs assessed as decrease in intracellular HBV-rcDNA levels in human hepatocytes infected with HBV genotype C for 12 days followed by exposure to conditioned supernatant from up to 5 uM compound treated PBMCs measured after 42 days.

Results on one molecule are retold here after ChEMBL document CHEMBL4130635, “2,4-Diaminoquinazolines as Dual Toll-like Receptor (TLR) 7/8 Modulators for the Treatment of Hepatitis B Virus” (J Med Chem, 2018).

Active and inactive are the calls of the source. No cut-off for these calls is given here.

As for `CCC[C@@H](CCO)Nc1nc(N)nc2c(F)cccc12`, in data set [1], the MEC was 0.16 µM. Further, the fraction unbound at 4.5 h, 5 µM in data set [2] was 0.47. The molecule also gave an AUClast in data set [3] of 362 ng·h/g. The Activity entry in the data set with Liver [4] was “Below limit of detection”; in the data set on Liver [5], 6755 pg/g; with Liver [6], 7555 pg/g; in the data set on Plasma it was more than 10000 pg/mL; with Liver [7], 8330 pg/g; in the data set with Cynomolgus monkey [8], 20 pg/mL. Moreover, the Activity with Cynomolgus monkey [9] is 200 pg/mL; in the data set on Cynomolgus monkey [10] it was 1640 pg/mL; in the data set on Cynomolgus monkey [13], “Toxic”. For the same molecule, the “fold change (FC)” value in the data set with Cynomolgus monkey [11] came to 55; in the data set on Cynomolgus monkey [12], 180. Moreover, the outcome (with Cynomolgus monkey [14]; in data set [15]; in [16]) was Active.
